From PMC11362829 (RSC Advances, 2024)
In brackets after ≈: the same amount, converted by molar mass.

Legend:
[1] = target: T1, recombinant E. coli DXR enzyme (EcDXR) (Escherichia coli, UniProt P45568); test: DXR enzyme inhibition assay; assay type: biochemical; conditions: for inhibition at 50 µM: read-out: % Inhibition at 50 μM, EcDXR, 50 μM; for inhibition at 100 µM: read-out: % Inhibition at 100 μM, in vitro EcDXR inhibition, 100 μM
T1 sequence (P45568 1-398): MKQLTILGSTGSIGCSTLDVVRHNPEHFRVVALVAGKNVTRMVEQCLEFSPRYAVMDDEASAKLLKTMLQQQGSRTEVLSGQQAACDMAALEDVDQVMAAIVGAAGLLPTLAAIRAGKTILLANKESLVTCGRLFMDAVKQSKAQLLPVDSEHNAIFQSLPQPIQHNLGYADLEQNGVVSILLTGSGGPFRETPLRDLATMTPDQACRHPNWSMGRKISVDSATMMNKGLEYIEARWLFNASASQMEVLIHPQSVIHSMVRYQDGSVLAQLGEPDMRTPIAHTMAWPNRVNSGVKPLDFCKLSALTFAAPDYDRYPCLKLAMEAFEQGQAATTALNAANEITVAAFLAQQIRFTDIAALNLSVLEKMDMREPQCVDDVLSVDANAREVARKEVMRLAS
Method in brief: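 Recombinant E. coli DXR, assayed with a commercial kit following the vendor protocol. Test compound from a DMSO stock; final DMSO ~0.2% v/v or lower. Enzyme and compound pre-incubated with shaking for 10 minutes, then DXP added to start the reaction. NADPH consumption read kinetically at 340 nm. Inhibition taken at a single level or across five levels for IC50. IC50 from one representative experiment run in duplicate.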

[2] = tested on: M. tuberculosis H37Rv mc^2 6206; test: Screening against M. tuberculosis and MIC by Alamar Blue assay; assay type: cell-based; conditions: for MIC: Mycobacterium tuberculosis, H37RV, read-out: MIC against M. tuberculosis
[3] = Dilution of DMSO stock with the aqueous assay buffer; assay type: physicochemical; conditions: dilution for the 50 μM enzyme assay
E. coli = test: Screening against ESKAPE pathogens: E. coli; assay type: cell-based
Method in brief: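 E. coli grown in LB at 37 °C with shaking at 200 rpm to turbidity, then diluted to OD600 0.02. Test compound freshly dissolved in DMSO and added at one of two single levels. Growth judged visually after 24 h at 37 °C against DMSO-treated controls.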

## O=C(NC(c1ccccc1)P(=O)(O)O)c1ccccc1O (stereo not drawn) [Compound 20a, ((2-Hydroxybenzamido)(phenyl)methyl)phosphonic acid]
[1]
  IC50: 33.2 µM
  inhibition at 50 µM: 94.6%
[1]; EcDXR IC50 compared to 22a
  fold less potency than its counterpart 22a: ~2 fold
[2]; 200 μM
  Effect on M. tuberculosis growth: none of the tested compounds affected M. tuberculosis growth

## O=C(NCP(=O)(O)O)c1ccccc1O [Compound 20b, ((2-hydroxybenzamido)methyl)phosphonic acid]
[3]
  Behaviour during dilution with the aqueous buffer: precipitated during dilution

## CC(NC(=O)c1ccccc1O)P(=O)(O)O (stereo not drawn) [Compound 20c, (1-(2-Hydroxybenzamido)ethyl)phosphonic acid]
[3]
  Behaviour during dilution with the aqueous buffer: precipitated during dilution

## O=C(NC(c1cccc2ccccc12)P(=O)(O)O)c1ccccc1O (stereo not drawn) [Compound 20d, ((2-Hydroxybenzamido)(naphthalen-1-yl)methyl)phosphonic acid]
[1]
  IC50: 32.9 µM
  inhibition at 50 µM: 81.3%
[1]; EcDXR IC50 compared to 22d
  folds less potent than 22d: ~8 fold
[2]; 500 μM
  Effect on M. tuberculosis growth: inhibited M. tuberculosis growth
[2]
  MIC: > 250 µM

## O=C(NC(c1ccc(Cl)c(Cl)c1)P(=O)(O)O)c1ccccc1O (stereo not drawn) [Compound 20e, ((3,4-Dichlorophenyl)(2-hydroxybenzamido)methyl)phosphonic acid]
[2]; 500 μM
  Effect on M. tuberculosis growth: inhibited M. tuberculosis growth
[2]
  MIC: > 250 µM
[3]
  Behaviour during dilution with the aqueous buffer: precipitated during dilution

## O=C(NC(c1ccccc1)P(=O)(O)O)c1cccc(O)c1O (stereo not drawn) [Compound 21a, ((2,3-Dihydroxybenzamido)(phenyl)methyl)phosphonic acid]
[1]
  inhibition at 50 µM: 66.5%
[2]; 200 μM
  Effect on M. tuberculosis growth: none of the tested compounds affected M. tuberculosis growth

## O=C(NCP(=O)(O)O)c1cccc(O)c1O [Compound 21b, ((2,3-Dihydroxybenzamido)methyl)phosphonic acid]
[1]
  inhibition at 50 µM: 68.4%

## CC(NC(=O)c1cccc(O)c1O)P(=O)(O)O (stereo not drawn) [Compound 21c, (1-(2,3-Dihydroxybenzamido)ethyl)phosphonic acid]
[1]
  inhibition at 50 µM: 60.1%

## O=C(NC(c1cccc2ccccc12)P(=O)(O)O)c1cccc(O)c1O (stereo not drawn) [Compound 21d, ((2,3-Dihydroxybenzamido)(naphthalen-1-yl)methyl)phosphonic acid]
[1]
  inhibition at 50 µM: 78.5%

## O=C(NC(c1ccccc1)P(=O)(O)O)c1ccc2ccccc2c1O (stereo not drawn) [Compound 22a, ((1-Hydroxy-2-naphthamido)(phenyl)methyl)phosphonic acid]
[1]
  IC50: 16.9 µM
  inhibition at 50 µM: 70.9%
[1]; EcDXR IC50 compared to 22b
  folds lower potency than 22b: ~57 fold
[2]; 200 μM
  Effect on M. tuberculosis growth: none of the tested compounds affected M. tuberculosis growth

## O=C(NCP(=O)(O)O)c1ccc2ccccc2c1O [Compound 22b, ((1-Hydroxy-2-naphthamido)methyl)phosphonic acid]
[1]
  IC50: 0.29 µM
  inhibition at 50 µM: 76.3%
[2]; 500 μM
  Effect on M. tuberculosis growth: inhibited M. tuberculosis growth
[2]
  MIC: > 250 µM
E. coli
  Activity against E. coli: inactive against E. coli

## CC(NC(=O)c1ccc2ccccc2c1O)P(=O)(O)O (stereo not drawn) [Compound 22c, (1-(1-Hydroxy-2-naphthamido)ethyl)phosphonic acid]
[1]
  inhibition at 50 µM: 84.2%

## O=C(NC(c1cccc2ccccc12)P(=O)(O)O)c1ccc2ccccc2c1O (stereo not drawn) [Compound 22d, ((1-Hydroxy-2-naphthamido)(naphthalen-1-yl)methyl)phosphonic acid]
[1]
  IC50: 4.44 µM
  inhibition at 50 µM: 73.7%
[1]; EcDXR IC50 compared to 22a
  fold improvement in IC50 value compared to 22a: ~4 fold
[2]; 500 μM
  Effect on M. tuberculosis growth: inhibited M. tuberculosis growth
[2]
  MIC: 125 µM (≈ 50.9 µg/mL)
E. coli
  Activity against E. coli: inactive against E. coli

## O=C(NC(c1ccccc1)P(=O)(O)O)c1coc2ccccc2c1=O (stereo not drawn) [Compound 23a, ((4-Oxo-4H-chromene-3-carboxamido)(phenyl)methyl)phosphonic acid]
[1]
  IC50: 6.09 µM
  inhibition at 50 µM: 79.8%
[2]; 200 μM
  Effect on M. tuberculosis growth: none of the tested compounds affected M. tuberculosis growth

## O=C(NCc1ccccc1)c1ccc2ccccc2c1O [Compound 25a, N-Benzyl-1-hydroxy-2-naphthamide]
[1]; EcDXR, 50 μM
  % Inhibition at 50 μM: 30.4%
[1]
  inhibition at 50 µM: 30%

## O=C(NCCc1ccccc1)c1ccc2ccccc2c1O [Compound 25b, 1-Hydroxy-N-phenethyl-2-naphthamide]
[1]
  inhibition at 50 µM: 4.69%

## O=C(NCCCc1ccccc1)c1ccc2ccccc2c1O [Compound 25c, 1-Hydroxy-N-(3-phenylpropyl)-2-naphthamide]
[1]
  inhibition at 50 µM: 31.3%

## O=C(O)c1cccc(O)c1O [Compound F2, 2,3-Dihydroxy benzoic acid]
[1]
  inhibition at 100 µM: 93.3%

## O=C(O)c1ccc2ccccc2c1O [Compound F7, 1-Hydroxy-2-naphthoic acid]
[1]
  inhibition at 100 µM: 100%

## O=Cc1cccc(O)c1O [Compound F9, 2,3-dihydroxy benzaldehyde]
[1]
  inhibition at 100 µM: 86.5%

## O=C(O)c1coc2ccccc2c1=O [Compound F10, Chromone-3-carboxylic acid]
[1]
  inhibition at 100 µM: 100%

## O=C(O)c1ccccc1O [Compound F12, Salicylic acid]
[1]
  inhibition at 100 µM: 87.4%

## O=CN(O)CCCP(=O)(O)O [FSM, Fosmidomycin, reference compound]
[1]
  inhibition at 100 µM: 100%
